# Assay results reported in ChEMBL document CHEMBL1153726, “Synthesis and anticancer activity of sclerophytin-inspired hydroisobenzofurans” (Bioorg Med Chem Lett, 2009).
# How the values were obtained:
# Type in all cases: functional
# [1] = test system: ACHN; assay: Growth inhibition of human ACHN cells at 1 nM after 96 hrs by MTT assay; set-up: scale not given: the % may be the effect or the level left
# [2] = test system: CAKI-1; assay: Growth inhibition of human Caki1 cells at 100 nM after 96 hrs by MTT assay; set-up: scale not given: the % may be the effect or the level left
# [3] = test system: SR; assay: Growth inhibition of human SR cells at 10 uM after 96 hrs by MTT assay; set-up: scale not given: the % may be the effect or the level left
# [4] = test system: DU-145; assay: Growth inhibition of human DU145 cells at 10 uM after 96 hrs by MTT assay; set-up: scale not given: the % may be the effect or the level left
# [5] = test system: HCT-15; assay: Growth inhibition of human HCT15 cells after 96 hrs by MTT assay; conditions: HCT-15, 96 h
# Outline: (§1)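 Run in the NCI 60 human tumour cell line panel as a five-dose assay. GI50 and LC50 were reported for each cell line.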
# [6] = test system: SW-620; assay: Growth inhibition of human SW620 cells at 100 nM after 96 hrs by MTT assay; set-up: scale not given: the % may be the effect or the level left
# [7] = test system: SF-268; assay: Growth inhibition of human SF268 cells after 96 hrs by MTT assay; conditions: SF-268, 96 h
# Outline: (§2)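 Tested in the NCI 60-cell-line panel in five-dose format; GI50 and LC50 values reported for each cell line.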
# [8] = Growth inhibition of human RPMI8266 cells at 100 nM after 96 hrs by MTT assay; set-up: scale not given: the % may be the effect or the level left
# [9] = test system: OVCAR-5; assay: Growth inhibition of human OVCAR5 cells at 1 nM after 96 hrs by MTT assay; set-up: scale not given: the % may be the effect or the level left
# [10] = test system: CAKI-1; assay: Growth inhibition of human Caki1 cells at 10 nM after 96 hrs by MTT assay; set-up: scale not given: the % may be the effect or the level left
# [11] = test system: NCI/ADR-RES; assay: Growth inhibition of human NCI/ADR-RES cells after 96 hrs by MTT assay; outline: as §1
# [12] = test system: Malme-3M; assay: Growth inhibition of human MALME-3M cells at 1 uM after 96 hrs by MTT assay; set-up: scale not given: the % may be the effect or the level left
# [13] = test system: MDA-MB-468; assay: Growth inhibition of human MDA-MB-468 cells at 1 nM after 96 hrs by MTT assay; set-up: scale not given: the % may be the effect or the level left
# [14] = test system: UACC-257; assay: Growth inhibition of human UACC257 cells at 10 nM after 96 hrs by MTT assay; set-up: scale not given: the % may be the effect or the level left
# [15] = test system: UACC-62; assay: Growth inhibition of human UACC62 cells at 1 uM after 96 hrs by MTT assay; set-up: scale not given: the % may be the effect or the level left
# [16] = test system: K562; assay: Growth inhibition of human K562 cells at 10 nM after 96 hrs by MTT assay; set-up: scale not given: the % may be the effect or the level left
# [17] = test system: OVCAR-8; assay: Growth inhibition of human OVCAR8 cells at 10 uM after 96 hrs by MTT assay; set-up: scale not given: the % may be the effect or the level left
# [18] = test system: NCI-H522; assay: Growth inhibition of human NCI-H522 cells at 1 uM after 96 hrs by MTT assay; set-up: scale not given: the % may be the effect or the level left
# [19] = test system: HOP-92; assay: Growth inhibition of human HOP92 cells at 100 nM after 96 hrs by MTT assay; set-up: scale not given: the % may be the effect or the level left
# [20] = test system: 786-0; assay: Growth inhibition of human 786-0 cells at 1 nM after 96 hrs by MTT assay; set-up: scale not given: the % may be the effect or the level left
# [21] = test system: HCT-116; assay: Growth inhibition of human HCT116 cells at 100 nM after 96 hrs by MTT assay; set-up: scale not given: the % may be the effect or the level left
# [22] = test system: 786-0; assay: Growth inhibition of human 786-0 cells after 96 hrs by MTT assay; conditions: 786-0, 96 h
# [23] = test system: HOP-92; assay: Growth inhibition of human HOP92 cells at 10 nM after 96 hrs by MTT assay; set-up: scale not given: the % may be the effect or the level left
# [24] = test system: SK-MEL-2; assay: Growth inhibition of human SK-MEL-2 cells after 96 hrs by MTT assay; conditions: SK-MEL-2, 96 h; outline: as §2
# [25] = test system: EKVX; assay: Growth inhibition of human EKVX cells at 10 uM after 96 hrs by MTT assay; set-up: scale not given: the % may be the effect or the level left
# [26] = test system: NCI-H522; assay: Growth inhibition of human NCI-H522 cells after 96 hrs by MTT assay; conditions: NCI-H522, 96 h; outline: as §1
# [27] = test system: HOP-92; assay: Growth inhibition of human HOP92 cells at 10 uM after 96 hrs by MTT assay; set-up: scale not given: the % may be the effect or the level left
# [28] = test system: CCRF-CEM; assay: Growth inhibition of human CCRF-CEM cells at 10 uM after 96 hrs by MTT assay; set-up: scale not given: the % may be the effect or the level left
# [29] = test system: SK-MEL-28; assay: Growth inhibition of human SK-MEL-28 cells at 100 nM after 96 hrs by MTT assay; set-up: scale not given: the % may be the effect or the level left
# [30] = test system: NCI-H23; assay: Growth inhibition of human NCI-H23 cells at 10 nM after 96 hrs by MTT assay; set-up: scale not given: the % may be the effect or the level left
# [31] = test system: RXF 393; assay: Growth inhibition of human RXF393 cells at 1 nM after 96 hrs by MTT assay; set-up: scale not given: the % may be the effect or the level left
# [32] = test system: MDA-MB-231; assay: Growth inhibition of human MDA-MB-231 cells at 10 nM after 96 hrs by MTT assay; set-up: scale not given: the % may be the effect or the level left
# [33] = test system: NCI-H23; assay: Growth inhibition of human NCI-H23 cells at 1 nM after 96 hrs by MTT assay; set-up: scale not given: the % may be the effect or the level left
# [34] = test system: TK-10; assay: Growth inhibition of human TK10 cells at 10 nM after 96 hrs by MTT assay; set-up: scale not given: the % may be the effect or the level left
# [35] = test system: DU-145; assay: Growth inhibition of human DU145 cells at 100 nM after 96 hrs by MTT assay; set-up: scale not given: the % may be the effect or the level left
# [36] = test system: UACC-62; assay: Growth inhibition of human UACC62 cells at 100 nM after 96 hrs by MTT assay; set-up: scale not given: the % may be the effect or the level left
# [37] = test system: HOP-62; assay: Growth inhibition of human HOP62 cells at 10 nM after 96 hrs by MTT assay; set-up: scale not given: the % may be the effect or the level left
# [38] = test system: MDA-MB-468; assay: Growth inhibition of human MDA-MB-468 cells at 10 uM after 96 hrs by MTT assay; set-up: scale not given: the % may be the effect or the level left
# [39] = test system: NCI-H226; assay: Growth inhibition of human NCI-H226 cells at 10 uM after 96 hrs by MTT assay; set-up: scale not given: the % may be the effect or the level left
# [40] = test system: UACC-257; assay: Growth inhibition of human UACC257 cells at 1 nM after 96 hrs by MTT assay; set-up: scale not given: the % may be the effect or the level left
# [41] = read-out: LC50 (the source's name)
# [42] = read-out: Log10GI50 (converted)
# [43] = read-out: Log10LC50 (converted)
compound,measurement,setting,value
C=C(C)[C@H]1CC=C(C)C2=CO[C@@H](c3ccccc3F)[C@@H]21,Activity,[1],96%
same,Activity,[2],87%
same,Activity,[3],62.58%
same,Activity,[4],105.62%
same,GI50,[5]; read-out: GI50,4.38 µM
same,CC50,[5]; [41],51 µM
same,GI50,[5]; [42],4.37 µM
same,CC50,[5]; [43],51.3 µM
same,TGI,[5]; read-out: Log10TGI (converted),18.6 µM
same,TGI,[5]; read-out: TGI,18.6 µM
same,Activity,[6],101%
same,GI50,[7]; read-out: GI50,6.95 µM
same,CC50,[7]; [41],62.9 µM
same,GI50,[7]; [42],6.92 µM
same,CC50,[7]; [43],63.1 µM
same,TGI,[7]; read-out: Log10TGI (converted),23.4 µM
same,TGI,[7]; read-out: TGI,23.4 µM
same,Activity,[8],23%
same,Activity,[9],97%
same,Activity,[10],93%
same,GI50,[11]; read-out: GI50,3.67 µM
same,CC50,[11]; [41],56.1 µM
same,GI50,[11]; [42],3.63 µM
same,CC50,[11]; [43],56.2 µM
same,TGI,[11]; read-out: Log10TGI (converted),17.8 µM
same,TGI,[11]; read-out: TGI,17.9 µM
same,Activity,[12],19%
same,Activity,[13],93%
same,Activity,[14],90%
same,Activity,[15],29%
same,Activity,[16],95%
same,Activity,[17],94.8%
same,Activity,[18],29%
same,Activity,[19],43%
same,Activity,[20],99%
same,Activity,[21],82%
same,GI50,[22]; read-out: GI50,8.73 µM
same,CC50,[22]; [41],48.1 µM
same,GI50,[22]; [42],8.71 µM
same,CC50,[22]; [43],47.9 µM
same,TGI,[22]; read-out: Log10TGI (converted),21.4 µM
same,TGI,[22]; read-out: TGI,21.5 µM
same,Activity,[23],69%
same,GI50,[24]; read-out: GI50,3.74 µM
same,CC50,[24]; [41],55.2 µM
same,GI50,[24]; [42],3.72 µM
same,CC50,[24]; [43],55 µM
same,TGI,[24]; read-out: Log10TGI (converted),19.1 µM
same,TGI,[24]; read-out: TGI,19.2 µM
same,Activity,[25],102.28%
same,GI50,[26]; read-out: GI50,3.13 µM
same,CC50,[26]; [41],45.5 µM
same,GI50,[26]; [42],3.16 µM
same,CC50,[26]; [43],45.7 µM
same,TGI,[26]; read-out: Log10TGI (converted),17.4 µM
same,TGI,[26]; read-out: TGI,17.4 µM
same,Activity,[27],66.62%
same,Activity,[28],68.96%
same,Activity,[29],93%
same,Activity,[30],92%
same,Activity,[31],94%
same,Activity,[32],89%
same,Activity,[33],98%
same,Activity,[34],84%
same,Activity,[35],87%
same,Activity,[36],73%
same,Activity,[37],97%
same,Activity,[38],102.71%
same,Activity,[39],98.1%
same,Activity,[40],91%
